Assay results from ChEMBL document CHEMBL3994591, “Novel ferulic amide derivatives with tertiary amine side chain as acetylcholinesterase and butyrylcholinesterase inhibitors: The influence of carbon spacer length, alkylamine and aromatic group” (Eur J Med Chem, 2017).

B1: Acetylcholinesterase (Homo sapiens), P22303 (protein)
chain: MRPPQCLLHTPSLASPLLLLLLWLLGGGVGAEGREDAELLVTVRGGRLRGIRLKTPGGPVSAFLGIPFAEPPMGPRRFLPPEPKQPWSGVVDATTFQSVCYQYVDTLYPGFEGTEMWNPNRELSEDCLYLNVWTPYPRPTSPTPVLVWIYGGGFYSGASSLDVYDGRFLVQAERTVLVSMNYRVGAFGFLALPGSREAPGNVGLLDQRLALQWVQENVAAFGGDPTSVTLFGESAGAASVGMHLLSPPSRGLFHRAVLQSGAPNGPWATVGMGEARRRATQLAHLVGCPPGGTGGNDTELVACLRTRPAQVLVNHEWHVLPQESVFRFSFVPVVDGDFLSDTPEALINAGDFHGLQVLVGVVKDEGSYFLVYGAPGFSKDNESLISRAEFLAGVRVGVPQVSDLAAEAVVLHYTDWLHPEDPARLREALSDVVGDHNVVCPVAQLAGRLAAQGARVYAYVFEHRASTLSWPLWMGVPHGYEIEFIFGIPLDPSRNYTAEEKIFAQRLMRYWANFARTGDPNEPRDPKAPQWPPYTAGAQQYVSLDLRPLEVRRGLRAQACAFWNRFLPKLLSATDTLDEAERQWKAEFHRWSSYMVHWKNQFDHYSKQDRCSDL

Legend:
[1] = Octanol-water partition coefficient, log P of the compound at pH 7.4 by shake flask method; type: physicochemical
Outline: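 Shake flask partition between octanol and PBS (pH 7.4). Mixture shaken at 37 °C overnight, then centrifuged at 2000 rpm for 20 min. Phases analysed by C18 HPLC with methanol-0.1% TEA (85:15, v/v) at 1.0 mL/min and 32 °C, detection at 322 nm. Run in triplicate, log P calculated.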

[2] = Inhibition of carboxylesterase (unknown origin) using 4-nitrophenyl acetate as substrate by UV-Vis spectrophotometer; parameters: species or system Homo sapiens
Outline: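 Read-out was 4-nitrophenol released by CaE hydrolysis of 1.0 mmol/L 4-nitrophenyl acetate, measured at 405 nm. Reactions ran in 100 mmol/L potassium phosphate buffer, pH 8.0, at 25 °C. CaE activity was taken as proportional to 4-nitrophenol concentration.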

Cholinesterase = Cholinesterase (Homo sapiens, UniProt P06276); assay: Inhibition of butyrylcholinesterase (unknown origin) using butyrylthiocholine iodide as substrate after 25 mins by Ellmann method
Outline: (§1)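 Modified Ellman assay, triplicate. Compounds dissolved in Tween 80, diluted with water to five concentrations. Mix: enzyme […], substrate (acetylthiocholine iodide or butyrylthiocholine iodide) and test compound in phosphoric acid buffer, pH 8.0, 0.1 mol/L. Incubated 25 min at 30 °C, then terminated. IC50 reported as mean ± SD of three experiments.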

Homo sapiens = species on record: Homo sapiens; assay: Selectivity index, ratio of IC50 for butyrylcholinesterase (unknown origin) to IC50 for acetylcholinesterase (unknown origin)
Acetylcholinesterase [3] = target: T1, Acetylcholinesterase (Homo sapiens, UniProt P22303); assay: Inhibition of acetylcholinesterase (unknown origin) using acetylthiocholine iodide as substrate after 25 mins by Ellmann method; outline: as §1
Acetylcholinesterase [4] = target: T1, Acetylcholinesterase; assay: Potency index, ratio of rivastigmine IC50 to compound IC50 for acetylcholinesterase (unknown origin)
[5] = compound: COc1cc(/C=C/C(=O)Nc2ccccc2)ccc1OCCCCCCN1CCCCC1; assay: Mixed type inhibition of acetylcholinesterase (unknown origin) assessed as Km for substrate at 0.41 uM using acetylthiocholine iodide as substrate by Michaelis-Menten plot analysis (reference value: 5.99 mM); conditions: Homo sapiens
[6] = compound: COc1cc(/C=C/C(=O)Nc2ccccc2)ccc1OCCCCCCN1CCCCC1; assay: Mixed type inhibition of acetylcholinesterase (unknown origin) assessed as Km for substrate at 0.82 uM using acetylthiocholine iodide as substrate by Michaelis-Menten plot analysis (reference value: 5.99 mM); conditions: Homo sapiens
[7] = compound: COc1cc(/C=C/C(=O)Nc2ccccc2)ccc1OCCCCCCN1CCCCC1; assay: Mixed type inhibition of acetylcholinesterase (unknown origin) assessed as enzyme Vmax at 0.18 uM using acetylthiocholine iodide as substrate by Michaelis-Menten plot analysis (reference value: 0.027 deltaA/min); conditions: Homo sapiens
[8] = compound: COc1cc(/C=C/C(=O)Nc2ccccc2)ccc1OCCCCCCN1CCCCC1; assay: Mixed type inhibition of acetylcholinesterase (unknown origin) assessed as Km for substrate at 0.18 uM using acetylthiocholine iodide as substrate by Michaelis-Menten plot analysis (reference value: 5.99 mM); conditions: Homo sapiens
[9] = compound: COc1cc(/C=C/C(=O)Nc2ccccc2)ccc1OCCCCCCN1CCCCC1; assay: Mixed type inhibition of acetylcholinesterase (unknown origin) assessed as enzyme Vmax at 0.82 uM using acetylthiocholine iodide as substrate by Michaelis-Menten plot analysis (reference value: 0.027 deltaA/min); conditions: Homo sapiens
[10] = compound: COc1cc(/C=C/C(=O)Nc2ccccc2)ccc1OCCCCCCN1CCCCC1; assay: Mixed type inhibition of acetylcholinesterase (unknown origin) assessed as enzyme Vmax at 0.41 uM using acetylthiocholine iodide as substrate by Michaelis-Menten plot analysis (reference value: 0.027 deltaA/min); conditions: Homo sapiens

Chain of Cholinesterase (P06276 whole entry): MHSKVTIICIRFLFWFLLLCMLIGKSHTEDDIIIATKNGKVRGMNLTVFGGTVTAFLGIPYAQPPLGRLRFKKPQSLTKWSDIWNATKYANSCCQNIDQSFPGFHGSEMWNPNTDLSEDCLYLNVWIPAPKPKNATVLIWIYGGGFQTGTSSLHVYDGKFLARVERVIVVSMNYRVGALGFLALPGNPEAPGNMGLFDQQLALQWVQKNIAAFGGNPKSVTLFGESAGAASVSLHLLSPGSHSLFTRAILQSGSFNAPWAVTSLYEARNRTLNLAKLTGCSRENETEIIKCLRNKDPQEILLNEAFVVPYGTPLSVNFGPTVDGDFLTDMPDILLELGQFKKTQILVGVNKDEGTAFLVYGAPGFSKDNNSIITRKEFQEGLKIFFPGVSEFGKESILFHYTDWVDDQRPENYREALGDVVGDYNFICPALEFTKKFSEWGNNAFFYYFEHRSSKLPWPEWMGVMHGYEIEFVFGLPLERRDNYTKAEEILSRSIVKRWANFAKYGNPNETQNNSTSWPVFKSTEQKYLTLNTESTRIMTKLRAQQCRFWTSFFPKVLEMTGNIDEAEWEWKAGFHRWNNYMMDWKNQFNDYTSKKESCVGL

| Molecule | logD [1] | IC50 [2] [µM] | IC50 (Cholinesterase) [µM] | Ratio IC50 (Homo sapiens) | IC50 (Acetylcholinesterase [3]) [µM] | Ratio IC50 (Acetylcholinesterase [4]) | Km [5] [mM] | Km [6] [mM] | Vmax [7] [deltaA/min] | Km [8] [mM] | Vmax [9] [deltaA/min] | Vmax [10] [deltaA/min] |
| --- | --- | --- | --- | --- | --- | --- | --- | --- | --- | --- | --- | --- |
| COc1cc(/C=C/C(=O)Nc2ccccc2)ccc1OCCCCCCCCCCN1CCCCC1 | 1.83 | > 500 | 4.84 | 0.44 | 11.1 |  |  |  |  |  |  |  |
| CCOC(=O)/C=C/c1ccc(OCCCCCCN(CC)CC)c(OC)c1 | 1.8 | > 500 | 11.4 | 5.87 | 1.94 |  |  |  |  |  |  |  |
| COc1cc(/C=C/C(=O)Nc2ccccc2)ccc1OCCCCCCCCCCN1CCCC1 | 1.86 | > 500 | 2.99 | 0.22 | 13.5 |  |  |  |  |  |  |  |
| COc1cc(/C=C/C(=O)Nc2ccccc2)ccc1OCCCCCCCCN1CCCC1 | 1.78 | > 500 | 4.03 | 1.38 | 2.91 |  |  |  |  |  |  |  |
| CCN(CC)CCCCCCOc1ccc(/C=C/C(=O)O)cc1OC | 1.29 | > 500 | 263 | 98.6 | 2.67 |  |  |  |  |  |  |  |
| COc1cc(/C=C/C(=O)O)ccc1OCCCCCCN1CCCCC1 | 1.32 | > 500 | 146 | 3.2 | 45.6 |  |  |  |  |  |  |  |
| COc1cc(/C=C/C(=O)Nc2ccccc2)ccc1OCCN1CCCCC1 | 1.56 | > 500 | 2.34 | 0.12 | 19.4 |  |  |  |  |  |  |  |
| COc1cc(/C=C/C(=O)Nc2ccccc2)ccc1OCCN1CCCC1 | 1.54 | > 500 | 12.7 | 0.36 | 35.1 |  |  |  |  |  |  |  |
| COc1cc(/C=C/C(=O)Nc2ccccc2)ccc1OCCCCN(C)C | 1.57 | > 500 | 25.9 | 0.26 | 100 |  |  |  |  |  |  |  |
| CCOC(=O)/C=C/c1ccc(OCCCCCCCCN(CC)CC)c(OC)c1 | 1.98 | > 500 | 13 | 8.37 | 1.56 |  |  |  |  |  |  |  |
| CCN(CC)CCOc1ccc(/C=C/C(=O)Nc2ccccc2)cc1OC | 1.53 | > 500 | 11.5 | 0.28 | 41.1 |  |  |  |  |  |  |  |
| COc1cc(/C=C/C(=O)Nc2ccccc2)ccc1OCCCN1CCCC1 | 1.57 | > 500 | 14.2 | 0.38 | 37.1 |  |  |  |  |  |  |  |
| CCN(CC)CCCCOc1ccc(/C=C/C(=O)Nc2ccccc2)cc1OC | 1.59 | > 500 | 25.1 | 0.6 | 41.6 |  |  |  |  |  |  |  |
| COc1cc(/C=C/C(=O)Nc2ccccc2)ccc1OCCCCN1CCCC1 | 1.6 | > 500 | 3.83 | 0.16 | 24.4 |  |  |  |  |  |  |  |
| CCN(CC)CCCCCCCCCCOc1ccc(/C=C/C(=O)Nc2ccccc2)cc1OC | 1.83 | > 500 | 8.47 | 0.57 | 14.9 |  |  |  |  |  |  |  |
| COc1cc(/C=C/C(=O)Nc2ccccc2)ccc1OCCCCCCN(C)C | 1.69 | > 500 | 6.72 | 0.8 | 8.4 |  |  |  |  |  |  |  |
| COc1cc(/C=C/C(=O)Nc2ccccc2)ccc1O | 1.42 | > 500 | > 500 |  | > 500 |  |  |  |  |  |  |  |
| COc1cc(/C=C/C(=O)Nc2ccccc2)ccc1OCCCCCCN1CCCC1 | 1.76 | > 500 | 2.23 | 2.01 | 1.11 | 9 |  |  |  |  |  |  |
| COc1cc(/C=C/C(=O)Nc2ccccc2)ccc1OCCCN1CCCCC1 | 1.58 | > 500 | 4.78 | 0.33 | 14.5 |  |  |  |  |  |  |  |

| Molecule | logD [1] | IC50 [2] [µM] | IC50 (Cholinesterase) [µM] | Ratio IC50 (Homo sapiens) | IC50 (Acetylcholinesterase [3]) [µM] | Ratio IC50 (Acetylcholinesterase [4]) | Km [5] [mM] | Km [6] [mM] | Vmax [7] [deltaA/min] | Km [8] [mM] | Vmax [9] [deltaA/min] | Vmax [10] [deltaA/min] |
| --- | --- | --- | --- | --- | --- | --- | --- | --- | --- | --- | --- | --- |
| COc1cc(/C=C/C(=O)Nc2ccccc2)ccc1OCCN(C)C | 1.5 | > 500 | 23.3 | 1 | 23.2 |  |  |  |  |  |  |  |
| COc1cc(/C=C/C(=O)Nc2ccccc2)ccc1OCCCN(C)C | 1.55 | > 500 | 20 | 0.59 | 33.9 |  |  |  |  |  |  |  |
| CCN(C)C(=O)Oc1cccc([C@H](C)N(C)C)c1 [RIVASTIGMINE] | 1.68 | 31.1 |  |  |  |  |  |  |  |  |  |  |
| COc1cc(/C=C/C(=O)Nc2ccccc2)ccc1OCCCCCN1CCCC1 | 1.64 | > 500 | 4.78 | 0.77 | 6.21 |  |  |  |  |  |  |  |
| CCOC(=O)/C=C/c1ccc(OCCCCCCN2CCCC2)c(OC)c1 | 1.82 | > 500 | 377 | 74.6 | 5.05 |  |  |  |  |  |  |  |
| CCN(CC)CCCCCOc1ccc(/C=C/C(=O)Nc2ccccc2)cc1OC | 1.63 | > 500 | 22.1 | 1.17 | 19 |  |  |  |  |  |  |  |
| COc1cc(/C=C/C(=O)Nc2ccccc2)ccc1OCCCCCCCCN(C)C | 1.74 | > 500 | 10.4 | 1.16 | 8.95 |  |  |  |  |  |  |  |
| COc1cc(/C=C/C(=O)Nc2ccccc2)ccc1OCCCCCCCCCCN(C)C | 1.8 | > 500 | 20.6 | 2.07 | 9.93 |  |  |  |  |  |  |  |
| COc1cc(/C=C/C(=O)O)ccc1OCCCCCCN1CCCC1 | 1.29 | > 500 | 287 | 4.1 | 69.9 |  |  |  |  |  |  |  |
| CCOC(=O)/C=C/c1ccc(OCCCCCCN2CCCCC2)c(OC)c1 | 1.81 | > 500 | 41.8 | 15.8 | 2.65 |  |  |  |  |  |  |  |
| COc1cc(/C=C/C(=O)Nc2ccccc2)ccc1OCCCCCN1CCCCC1 | 1.65 | > 500 | 5.9 | 1.23 | 4.8 |  |  |  |  |  |  |  |
| COc1cc(/C=C/C(=O)Nc2ccccc2)ccc1OCCCCCN(C)C | 1.61 | > 500 | 12.1 | 0.37 | 33 |  |  |  |  |  |  |  |
| CCN(CC)CCCCCCCCOc1ccc(/C=C/C(=O)O)cc1OC | 1.51 | > 500 | 302 | 95.1 | 3.18 |  |  |  |  |  |  |  |
| COc1cc(/C=C/C(=O)Nc2ccccc2)ccc1OCCCCN1CCCCC1 | 1.61 | > 500 | 5.69 | 0.8 | 7.14 |  |  |  |  |  |  |  |
| CCN(CC)CCCCCCOc1ccc(/C=C/C(=O)Nc2ccccc2)cc1OC | 1.7 | > 500 | 4.86 | 2.66 | 1.83 |  |  |  |  |  |  |  |
| CCN(CC)CCCOc1ccc(/C=C/C(=O)Nc2ccccc2)cc1OC | 1.57 | > 500 | 16.9 | 0.71 | 23.7 |  |  |  |  |  |  |  |
| CCN(CC)CCCCCCCCOc1ccc(/C=C/C(=O)Nc2ccccc2)cc1OC | 1.75 | > 500 | 3.98 | 2.93 | 1.36 |  |  |  |  |  |  |  |
| COc1cc(/C=C/C(=O)Nc2ccccc2)ccc1OCCCCCCCCN1CCCCC1 | 1.79 | > 500 | 5.45 | 1.32 | 4.12 |  |  |  |  |  |  |  |
| B1 |  |  |  |  |  |  | 7.71 | 8.85 | 0.023 | 6.69 | 0.015 | 0.019 |
